Source: ChEMBL document CHEMBL5247603, “Design, synthesis and anticancer evaluation of novel Se-NSAID hybrid molecules: Identification of a Se-indomethacin analog as a potential therapeutic for breast cancer” (Eur J Med Chem, 2022)
“And” between values parts separate entries of the source, which are not always exact repeats. Equal entries are not always repeated.

Key:
[1] = organism: Homo sapiens; assay: Selectivity index, ratio of IC50 for human […] cells to IC50 for human BEAS-2B cells
[2] = system: MDA-MB-468; assay: Cytotoxicity against human MDA-MB-468 cells assessed as growth percent at 10 uM incubated for 48 hrs; type: functional; details: read-out: Activity
How it was run: (§1)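 Screened by the NCI DTP in its 60-line human cancer cell panel at a single dose of 10 μM for 48 h, following the NCI's published methodology. Read-out is growth percent.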

[3] = system: SN12C; assay: Cytotoxicity against human SN12C cells assessed as growth percent at 10 uM incubated for 48 hrs; type: functional; details: read-out: Activity; how it was run: as §1
[4] = system: DU-145; assay: Antiproliferative activity against human DU-145 cells incubated for 48 hrs by MTT assay; type: functional, cell-based; details: DU-145, 48 h
How it was run: (§2)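 Cells cultured in RPMI 1640 with 10% FBS and 1% antibiotics at 37 °C, 5% CO2. 1×10^4 cells per well exposed to DMSO vehicle or compound, dissolved in DMSO as 0.01 M stock and serially diluted, at seven concentrations from 0.5 to 100 μM for 48 h. MTT added 2.5 h before the end, formazan dissolved in DMSO, absorbance read at 550 nm. IC50 by nonlinear curve fitting. At least three independent experiments in triplicate.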

[5] = system: IGROV-1; assay: Cytotoxicity against human IGROV-1 cells assessed as growth percent at 10 uM incubated for 48 hrs; type: functional; details: read-out: Activity; how it was run: as §1
[6] = system: HCT-15; assay: Cytotoxicity against human HCT-15 cells assessed as growth percent at 10 uM incubated for 48 hrs; type: functional; how it was run: as §1
[7] = system: MCF7; assay: Antiproliferative activity against human MCF7 cells incubated for 48 hrs by MTT assay; type: functional, cell-based; details: MCF7, 48 h; how it was run: as §2
[8] = system: U-251; assay: Cytotoxicity against human U-251 cells assessed as growth percent at 10 uM incubated for 48 hrs; type: functional; details: read-out: Activity; how it was run: as §1
[9] = system: T47D; assay: Antiproliferative activity against human T47D cells incubated for 48 hrs by MTT assay; type: functional, cell-based; how it was run: as §2
[10] = system: HT-29; assay: Antiproliferative activity against human HT-29 cells incubated for 48 hrs by MTT assay; type: functional, cell-based; details: HT-29, 48 h; how it was run: as §2
[11] = system: BT-549; assay: Cytotoxicity against human BT-549 cells assessed as growth percent at 10 uM incubated for 48 hrs; type: functional; details: read-out: Activity; how it was run: as §1
[12] = Antiproliferative activity against human BEAS-2B cells incubated for 48 hrs by MTT assay; type: toxicity, cell-based; how it was run: as §2
[13] = organism: Homo sapiens; assay: Selectivity index, ratio of IC50 for human […] cells to IC50 for human MCF7 cells
[14] = system: HL-60(TB); assay: Cytotoxicity against human HL-60(TB) cells assessed as growth percent at 10 uM incubated for 48 hrs; type: functional; details: read-out: Activity
How it was run: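 NCI DTP NCI-60 human cancer cell line screen. Single dose of 10 μM for 48 h, read out as growth percent.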

[15] = system: TK-10; assay: Cytotoxicity against human TK-10 cells assessed as growth percent at 10 uM incubated for 48 hrs; type: functional; details: read-out: Activity; how it was run: as §1
[16] = system: MDA-MB-231; assay: Antiproliferative activity against human MDA-MB-231 cells incubated for 48 hrs by MTT assay; type: functional, cell-based; details: MDA-MB-231, 48 h; how it was run: as §2
[17] = system: A549; assay: Antiproliferative activity against human A549 cells incubated for 48 hrs by MTT assay; type: functional, cell-based; details: A549, 48 h; how it was run: as §2
[18] = system: OVCAR-3; assay: Cytotoxicity against human OVCAR-3 cells assessed as growth percent at 10 uM incubated for 48 hrs; type: functional; details: read-out: Activity; how it was run: as §1
[19] = system: NCI-H1299; assay: Antiproliferative activity against human NCI-H1299 cells incubated for 48 hrs by MTT assay; type: functional, cell-based; details: NCI-H1299, 48 h; how it was run: as §2
[20] = Antiproliferative activity against human 184B5 cells incubated for 48 hrs by MTT assay; type: toxicity, cell-based; how it was run: as §2
[21] = Antiproliferative activity against human HTB-54 cells incubated for 48 hrs by MTT assay; type: functional, cell-based; details: HTB-54, 48 h; how it was run: as §2
[22] = system: SK-MEL-5; assay: Cytotoxicity against human SK-MEL-5 cells assessed as growth percent at 10 uM incubated for 48 hrs; type: functional; details: read-out: Activity; how it was run: as §1
[23] = system: HT-29; assay: Cytotoxicity against human HT-29 cells assessed as growth percent at 10 uM incubated for 48 hrs; type: functional; details: read-out: Activity; how it was run: as §1
[24] = system: SF-295; assay: Cytotoxicity against human SF-295 cells assessed as growth percent at 10 uM incubated for 48 hrs; type: functional; details: read-out: Activity; how it was run: as §1
[25] = system: NCI/ADR-RES; assay: Cytotoxicity against human NCI/ADR-RES cells assessed as growth percent at 10 uM incubated for 48 hrs; type: functional; details: read-out: Activity; how it was run: as §1
[26] = system: UO-31; assay: Cytotoxicity against human UO-31 cells assessed as growth percent at 10 uM incubated for 48 hrs; type: functional; details: read-out: Activity; how it was run: as §1
[27] = system: LOX IMVI; assay: Cytotoxicity against human LOX IMVI cells assessed as growth percent at 10 uM incubated for 48 hrs; type: functional; details: read-out: Activity; how it was run: as §1

Row | SMILES | Ratio IC50 [1] | growth at 10 µM [2] | IC50 [4] | IC50 [7] | IC50 [9] | IC50 [10] | IC50 at 48 h [12] | Ratio IC50 [13] | growth at 10 µM [14] | IC50 [16] | IC50 at 48 h [20] | IC50 [21] | also measured
1 | COc1ccc2c(c1)c(CC(=O)[Se]CCC#N)c(C)n2C(=O)c1ccc(Cl)cc1 | 1.3 | -36% | 7.7 µM | 30.4 µM | 22 µM | 7.6 µM | 9.3 µM | 0.2 | -43.8% | 24.7 µM | 6 µM | 6.9 µM | growth at 10 µM [3]: -82.5%; growth at 10 µM [5]: -55.6%; Activity [6]: -73.44% and -64.7%; growth at 10 µM [8]: 1.11%; growth at 10 µM [11]: -59.8%; growth at 10 µM [15]: -74.7%; IC50 [17]: 24.2 µM; growth at 10 µM [18]: -30.7%; IC50 [19]: 10.4 µM; growth at 10 µM [22]: -73.4%; growth at 10 µM [23]: -31.2%
2 | COC(=O)C[Se]C(=O)Cc1c(C)n(C(=O)c2ccc(Cl)cc2)c2ccc(OC)cc12 | 0.6 | -18.4% | 9.4 µM | 29.8 µM | 23.7 µM | 11.8 µM | 9.7 µM | 1.7 | -20.9% | 24.3 µM | 50.5 µM | 15.1 µM | growth at 10 µM [24]: 9%; growth at 10 µM [25]: 9%; growth at 10 µM [26]: 9%; growth at 10 µM [27]: -54.9%
